This note sets out measurements from ChEMBL document CHEMBL3526127, “Absorption, elimination, and metabolism of CS-1036, a novel α-amylase inhibitor in rats and monkeys, and the relationship between gastrointestinal distribution and suppression of glucose absorption” (Drug Metab Dispos, 2013).

The nature of data set [1]: Drug excretion in F344 rat urine at 1 mg/kg, po administered as single dose after 0 to 168 hrs by scintillation counting method. The settings on record: in vivo. Set-up: dose 1 mg/kg, route oral. It counts as ADME, organism-based. In a few lines:
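Fasted F344 rats (152–156 g iv via tail vein; 154–159 g oral; n = 4) received [14C]-labelled drug at 1 mg/kg (41.9 µCi/kg). Animals were kept in metabolic cages; urine and feces were collected to 168 h, and expired CO2 was trapped in 2-aminoethanol/2-methoxyethanol (1:1) to 48 h. Samples were counted by liquid scintillation (feces homogenized). Results are % of dose, mean ± S.D.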

For another data set, the system named is Rattus norvegicus. Kind of data set: Total drug excretion in bile duct cannulated F344 rat at 1 mg/kg, iv administered as single dose after 0 to 48 hrs by scintillation counting method. In kind it is ADME, organism-based. Also noted: dose 1 mg/kg, route intravenous. Conditions: in vivo. In a few lines:
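Under ether anesthesia, the common bile duct of fasted F344 rats was cannulated. After recovery, rats received 1 mg/kg (41.9 µCi/kg) of the 14C-labelled compound iv or by oral gavage (n = 4). They were kept in Bollman cages, and bile was collected at 0–6, 6–24, 24–30 and 30–48 h at 4°C. Radioactivity was measured by liquid scintillation counting as % of dose.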

A short description of data set [2]: Ratio of drug level in blood to plasma in cynomolgus monkey after 5 mins. It counts as ADME, Macaca fascicularis.
Data set [3] is described as follows: Drug metabolism in human liver S9 fractions at 0.42 uCi/ml assessed as metabolite formation in presence of NADPH after 1 hr at 37 degC by LC-MS/MS method. It counts as ADME, subcellular, Liver S9 fraction. The settings on record: s9, 1 h.
Data set [4] can be described thus: Drug metabolism in human kidney S9 fractions at 0.42 uCi/ml assessed as metabolite formation in presence of NADPH after 1 hr at 37 degC by LC-MS/MS method. In kind it is ADME, tissue-based. The settings on record: s9, 1 h.
The nature of data set [5]: Drug metabolism in po dosed F344 rat urine assessed as 1,4-dideoxy-1,4-imino-D-arabinitol formation by LC-MS/MS method. In kind it is ADME, organism-based. The settings on record: in vivo.
In data set [6] the test system is Cynomolgus monkey. As to the kind of experiment: Total drug excretion in cynomolgus monkey at 3 mg/kg, iv administered as single dose after 0 to 48 hrs by scintillation counting method. Also noted: dose 3 mg/kg, route intravenous. Conditions: in vivo. In kind it is ADME, organism-based, Macaca fascicularis. In a few lines:
(§1)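 Fasted male cynomolgus monkeys (n = 4) were dosed with 14C-labelled drug at 3 mg/kg, iv via saphenous vein (191 µCi/kg) or orally by stomach catheter (156.5 µCi/kg). Urine, feces and cage-wash water were collected to 336 h. Radioactivity was measured by liquid scintillation counting, with feces homogenized in water, and expressed as % of dose.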

The nature of data set [7]: Drug excretion in cynomolgus monkey feces at 3 mg/kg, iv administered as single dose after 0 to 336 hrs by scintillation counting method. It counts as ADME, organism-based, Macaca fascicularis. The settings on record: in vivo. Set-up: dose 3 mg/kg, route intravenous. In a few lines: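 Fasted cynomolgus monkeys (n = 4) received [14C]-labelled drug at 3 mg/kg, iv via saphenous vein (191 µCi/kg) or orally by stomach catheter (156.5 µCi/kg). Urine, feces and water cage-wash were collected to 336 h. Samples were counted by liquid scintillation; feces were homogenized in 4-fold water. Results are % of dose, mean ± S.D.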

Data set [8] has as its system Cynomolgus monkey. Kind of data set: Total drug excretion in cynomolgus monkey at 3 mg/kg, po administered as single dose after 0 to 336 hrs by scintillation counting method. It counts as ADME, organism-based, Macaca fascicularis. Also noted: dose 3 mg/kg, route oral. The settings on record: in vivo. Summed up:
as §1

Data set [9] is described as follows: Drug excretion in cynomolgus monkey urine at 3 mg/kg, po administered as single dose after 48 hrs by scintillation counting method. The settings on record: in vivo.
The nature of data set [10]: Half life in cynomolgus monkey at 10 mg/kg, po administered as single dose by LC-MS/MS method. In kind it is ADME, organism-based, Macaca fascicularis. Set-up: dose 10 mg/kg, route oral. The settings on record: in vivo. Summed up: (§2)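 Male F344 rats (146–185 g) and male cynomolgus monkeys (3.48–4.29 kg), n = 4 each, fasted overnight, received single iv or oral doses of 0.3, 1.0, 3.0 or 10.0 mg/kg. Monkeys had 2-week washouts between doses. Plasma was sampled to 48 h and assayed by LC-MS/MS with deuterated internal standard. Noncompartmental analysis: tmax observed; t1/2 by regression on ≥3 terminal log points; Vss = dose·AUMC/(AUC0–inf)²; Foral = oral/iv AUC0–inf at the same dose.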

Data set [11] in a line: Oral bioavailability in cynomolgus monkey at 3 mg/kg administered as single dose by LC-MS/MS method. In kind it is ADME, organism-based, Macaca fascicularis. The settings on record: in vivo. In a few lines: as §2
Data set [12] is described as follows: Oral bioavailability in cynomolgus monkey at 10 mg/kg administered as single dose by LC-MS/MS method. It counts as ADME, organism-based, Macaca fascicularis. Conditions: in vivo. Summed up:
as §2

A short description of data set [13]: Half life in F344 rat at 10 mg/kg, iv administered as single dose by LC-MS/MS method. In kind it is ADME, organism-based. Also noted: dose 10 mg/kg, route intravenous. Conditions: in vivo. Summed up:
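Fasted male F344 rats (146–185 g, n = 4 per dose) received single i.v. CS-1036. Plasma was sampled up to 48 h and analysed by LC-MS/MS. t1/2 came from noncompartmental regression of three or more log-transformed terminal-phase points. Mean ± S.D.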

Data set [14] is described as follows: Half life in cynomolgus monkey at 10 mg/kg, iv administered as single dose by LC-MS/MS method. Conditions: in vivo. It counts as ADME, organism-based, Macaca fascicularis. Set-up: dose 10 mg/kg, route intravenous. Summed up:
as §2

The nature of data set [15]: AUC (0 to infinity) in cynomolgus monkey at 0.3 mg/kg, iv administered as single dose by LC-MS/MS method. It counts as ADME, organism-based, Macaca fascicularis. Set-up: time infinity, dose 0.3 mg/kg, route intravenous. Conditions: plasma. Summed up:
(§3)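 Fasted male F344 rats (146–185 g) or male cynomolgus monkeys (3.48–4.29 kg), n = 4 per dose, given single iv or oral dose of 0.3, 1.0, 3.0 or 10.0 mg/kg; monkeys dosed with 2-week washouts. Blood sampled to 48 h; plasma stored frozen. LC-MS/MS with deuterated internal standard. Noncompartmental analysis: AUClast by trapezoidal rule; AUC0–inf = AUClast + Ctz/terminal rate constant; mean ± S.D.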

Data set [16] in a line: AUC (0 to infinity) in cynomolgus monkey at 10 mg/kg, iv administered as single dose by LC-MS/MS method. It counts as ADME, organism-based, Macaca fascicularis. Also noted: dose 10 mg/kg, route intravenous, time infinity. The settings on record: plasma. Summed up:
as §3

Data set [17] can be described thus: Clearance in F344 rat at 1 mg/kg, iv administered as single dose by LC-MS/MS method. In kind it is ADME, organism-based. Also noted: dose 1 mg/kg, route intravenous. The settings on record: in vivo. In a few lines: (§4)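 Fasted male F344 rats (146–185 g) and male cynomolgus monkeys (3.48–4.29 kg), n = 4 each, received a single iv dose; monkeys had 2-week washouts between doses. Blood was sampled up to 48 h and plasma stored at […]. Plasma parent was quantified by LC-MS/MS with a deuterated internal standard. CL = dose/AUC0–inf by noncompartmental analysis; mean ± S.D.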

Data set [18] can be described thus: Clearance in F344 rat at 10 mg/kg, iv administered as single dose by LC-MS/MS method. Conditions: in vivo. Also noted: dose 10 mg/kg, route intravenous. In kind it is ADME, organism-based. Summed up:
as §4

Data set [19] is described as follows: Clearance in cynomolgus monkey at 1 mg/kg, iv administered as single dose by LC-MS/MS method. Also noted: dose 1 mg/kg, route intravenous. Conditions: in vivo. In kind it is ADME, organism-based, Macaca fascicularis. Summed up: as §4
Data set [20] is described as follows: Volume of distribution at steady state in F344 rat at 10 mg/kg, iv administered as single dose by LC-MS/MS method. In kind it is ADME, organism-based. Also noted: dose 10 mg/kg, route intravenous. The settings on record: in vivo, read-out: Vdss. In a few lines: as §2
Data set [21] is described as follows: Tmax in cynomolgus monkey at 1 mg/kg, po administered as single dose by LC-MS/MS method. It counts as ADME, organism-based, Macaca fascicularis. Also noted: dose 1 mg/kg, route oral. The settings on record: in vivo. Summed up:
as §2

The nature of data set [22]: AUClast in F344 rat at 1 mg/kg, po administered as single dose by LC-MS/MS method. It counts as ADME, organism-based. Set-up: time 0 - last, dose 1 mg/kg, route oral. Conditions: plasma. Summed up:
as §3

The nature of data set [23]: Half life in F344 rat at 3 mg/kg, po administered as single dose by LC-MS/MS method. It counts as ADME, organism-based. Also noted: dose 3 mg/kg, route oral. Conditions: in vivo. Summed up: as §2
Data set [24] in a line: Half life in F344 rat at 0.3 mg/kg, po administered as single dose by LC-MS/MS method. It counts as ADME, organism-based. Also noted: dose 0.3 mg/kg, route oral. Conditions: in vivo.

Molecules are shown by their SMILES.

As for `C[C@H]1O[C@@H](O[C@H]2[C@H](O)[C@@H](O)[C@@H](O[14C@H]3[14C@H](O)[14CH2]N[14C@@H]3[14CH2]O)O[C@@H]2CO)[C@H](O)[C@@H](O)[C@@H]1O`, the Drug excretion turned out to be 15.32% in data set [1]; 0.37% in the data set on Rattus norvegicus; 94.29% in the data set with Cynomolgus monkey [6]; 0.66% in data set [7]; 95.15% in the data set with Cynomolgus monkey [8]; 2.9% in [9]. Also, the blood plasma ratio at 5 min in data set [2] was 0.595. For the same molecule, the Drug metabolism result was “metabolite_not_detected” in [3], “metabolite_not_detected” in data set [4] and “metabolite_detected” in data set [5].
As to `C[C@H]1O[C@@H](O[C@H]2[C@H](O)[C@@H](O)[C@@H](O[C@H]3[C@H](O)CN[C@@H]3CO)O[C@@H]2CO)[C@H](O)[C@@H](O)[C@@H]1O`, the half-life in [10] is 12.6 h; in [13], 21.5 h; in [14], 30 h; in [23], 4.16 h; in data set [24], 2.69 h. Moreover, the values for the bioavailability in data set [11] and in data set [12] were 1.05% and 1.2%, respectively. In addition, the AUC(0-inf) in data set [15] amounted to 2010 ng·h/mL; in [16] it was 74500 ng·h/mL. Besides, the values for the clearance in data set [17], in data set [18] and in data set [19] were 3.44 mL/min/kg, 3.16 mL/min/kg and 2.84 mL/min/kg, respectively. In addition, the Vd in data set [20] worked out at 0.222 L/kg. Also, the time to peak (Tmax) in data set [21] is 1.75 h. In data set [22], this molecule had an AUC(0-t) of 110 ng·h/mL.
